EBI2 block = blocks human EBI2 receptor beta-arrestin signaling; EBI2 beta-arrestin recruitment, luminescence, 7a,25-OHC stimulated; inhibition, % at 5 µM; 360,000 compounds, 0.81% hits; in the data active = inhibition above about 38%;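 note: enzyme fragment complementation signal reports receptor beta-arrestin coupling in cells; 0% = agonist plus DMSO wells and 100% = wells without agonist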
MC4R barr agon = agonists of human melanocortin 4 receptor (MC4R) beta-arrestin. U2OS MC4R beta-arrestin complementation, luminescence; percent of melanotan II response, DMSO zero. 360,000 compounds, 0.98% hits. P32245. activation, % at 8.9 µM;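 active = activation above a per-plate cutoff, the mean activation of sample wells on that plate plus 3 SD, cut at about 8% in these data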
Target sequence (P32245 whole entry, looked up): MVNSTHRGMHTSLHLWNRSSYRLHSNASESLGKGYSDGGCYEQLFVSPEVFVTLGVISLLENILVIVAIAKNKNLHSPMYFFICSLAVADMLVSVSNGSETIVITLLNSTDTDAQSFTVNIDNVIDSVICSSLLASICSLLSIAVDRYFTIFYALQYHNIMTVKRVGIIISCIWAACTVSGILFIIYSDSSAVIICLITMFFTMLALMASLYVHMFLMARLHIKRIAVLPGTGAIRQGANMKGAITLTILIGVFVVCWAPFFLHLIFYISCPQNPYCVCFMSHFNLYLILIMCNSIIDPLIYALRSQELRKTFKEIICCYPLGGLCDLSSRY
Myeloid diff 2 = compounds promoting myeloid differentiation. ER-HoxA9 myeloid progenitors, lysozyme-GFP differentiation, flow cytometry. calls only at 10 µM. 360,000 compounds, 1% hits. AID 624256;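 active = normalized GFP-positive differentiation at or above the plate's own cutoff, the solvent-only control mean plus 3 SD; inconclusive = no clear call, values can overlap the other calls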;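 note: cells exposed to compound for four days before flow analysis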
Exocytosis inh = lytic granule exocytosis inhibition; TALL-104 LAMP-1 surface exposure, flow cytometry; cells stimulated with thapsigargin and PMA; inhibition, % at 10 µM; 360,000 compounds, 0.66% hits; AID 651702;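 active = inhibition above about 55%, limit read from the data; inconclusive = no clear call, values can overlap the other calls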
MC4R antag cAMP = antagonists of human melanocortin 4 receptor (MC4R). P32245. MC4R-expressing cells, MTII-stimulated cAMP, LANCE TR-FRET. inhibition, % at 6.5 µM. 360,000 compounds, 0.48% hits;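 active = inhibition above its plate's cutoff, the mean of tested wells on that plate plus 3 SD, cut at about 29% in these data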;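 note: 0% = Melanotan II alone and 100% = Melanotan II plus saturating MCL0020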
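System: U2OS cells stably expressing human melanocortin 4 receptor (MC4R). Reagent: Melanotan II challenge after compound preincubation. Doses: 6.5 µM. Times: 30-min compound, 1-h challenge, 1-h detection, room temperature. Measured by: TR-FRET with Eu-cAMP and labeled anti-cAMP, 671 nm. Replicates: singlicate.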
Myeloid diff CP1 = compounds promoting myeloid differentiation | ER-HoxA9 myeloid progenitors, GFP/Mac1 double-positive flow | shares compounds with Myeloid diff 2 | calls only | 2,300 compounds, 2% hits;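 active = share of green or green-and-red cells above 9 and 9% in run 1 or 4 and 3% in run 2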
GFP autofluor = compound fluorescence in myeloid differentiation counter-screen | shares compounds with Myeloid diff 2 | ER-HoxA9 myeloid progenitors, no estrogen, GFP autofluorescence flow cytometry; vehicle wells 0%, positive control 100% | fluorescence response, % (concentration not given with the values) | 2,300 compounds, 7.4% hits;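 active = over 5% cells positive for green fluorescent reporter, or over 2% positive for both it and APC stain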;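 note: range taken on the double positive population between DMSO and positive control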
Numbers without * were called inactive. Rows were chosen to be rich in hits. Some 3.7% of all compounds tested hit in one or more screens of this group.

For O=C(OC1CC2CC1[C@H]1CCCCN1C2=O)N1CCCCC1 (stereo not given in full) the results were EBI2 block -3, Myeloid diff 2 inactive and Exocytosis inh 4.
Screening COc1ccc(NC(=O)c2ccc([N+](=O)[O-])o2)cc1 returned EBI2 block -6, MC4R barr agon -1, Myeloid diff 2 active, Exocytosis inh 18, MC4R antag cAMP -6, Myeloid diff CP1 inactive and GFP autofluor 0.
For O=C(Nc1cccc([N+](=O)[O-])c1)NN1CCCCCC1 the results were EBI2 block 6, MC4R barr agon 0, Myeloid diff 2 inactive, Exocytosis inh 4 and MC4R antag cAMP 3.
For Cc1nc2ccccc2c(=O)n1CCc1ccccc1 the results were EBI2 block -3, MC4R barr agon -1, Myeloid diff 2 inactive, Exocytosis inh -2 and MC4R antag cAMP -5.
`CCN(CC(=O)NCc1ccc(Cl)cc1)C(=O)CCC(=O)c1ccc(F)cc1` gave EBI2 block 9, MC4R barr agon -4, Myeloid diff 2 active, Exocytosis inh -3, MC4R antag cAMP 8, Myeloid diff CP1 inactive and GFP autofluor 0.
C/C(=N\NC(=O)c1ccc2c(c1)OCO2)c1ccc2c(c1)OCO2 was read as EBI2 block -4, MC4R barr agon -1, Myeloid diff 2 inactive, Exocytosis inh -6 and MC4R antag cAMP -8.
For O=S(=O)(c1ccc2ccccc2c1)N1CCN(c2ccc(O)cc2)CC1 the results were EBI2 block -8, MC4R barr agon -1, Myeloid diff 2 active, Exocytosis inh 0, MC4R antag cAMP -5, Myeloid diff CP1 inactive and GFP autofluor 0.
Screening CC1=NN(c2ccccc2C)C(=O)C1 returned EBI2 block -5, MC4R barr agon -2, Myeloid diff 2 inactive, Exocytosis inh -6, MC4R antag cAMP -3, Myeloid diff CP1 inactive and GFP autofluor 0.
Screening COc1ccc(NC(=O)CN2C(=O)NC(CC(C)C)C2=O)cc1S(=O)(=O)N1CCOCC1 (stereo not given) returned EBI2 block -6, MC4R barr agon -2, Myeloid diff 2 inactive, Exocytosis inh 1 and MC4R antag cAMP -4.
Screening O=C(COC(=O)c1cccc(OC(F)F)c1)Nc1cc(S(=O)(=O)N2CCCC2)ccc1Cl returned EBI2 block -6, MC4R barr agon -1, Myeloid diff 2 inactive, Exocytosis inh 5 and MC4R antag cAMP 14.
Screening COc1ccc(Cl)cc1NC(=O)C[n+]1cccc(C)c1 returned EBI2 block 1, MC4R barr agon 1, Myeloid diff 2 inactive, Exocytosis inh -9 and MC4R antag cAMP 5.
Screening COc1ccc(C(C(=O)c2ccccc2)c2ccccc2)cc1 (stereo not given) returned EBI2 block 11, Myeloid diff 2 inactive and Exocytosis inh -11.
Screening CCCN(CCC)S(=O)(=O)c1cccc(C(=O)Nc2ccc3c(c2)OCO3)c1 returned EBI2 block 18, MC4R barr agon 2, Myeloid diff 2 inactive, Exocytosis inh -2 and MC4R antag cAMP -2.
Screening NC1=C([N+](=O)[O-])C(c2ccc(F)cc2)C2=C(CCCC2=O)O1 (stereo not given) returned EBI2 block 8, MC4R barr agon 2, Myeloid diff 2 inactive, Exocytosis inh 1 and MC4R antag cAMP -4.
For CCOCCCNC(=O)/C(C#N)=C/c1ccc([N+](=O)[O-])o1 the results were EBI2 block 0, MC4R barr agon 2, Myeloid diff 2 inconclusive, Exocytosis inh 46 and MC4R antag cAMP 14.
For Cc1ccc(S(=O)(=O)NCc2ccco2)cc1C(N)=O the results were EBI2 block -6, MC4R barr agon -2, Myeloid diff 2 active, Exocytosis inh 2, MC4R antag cAMP 7, Myeloid diff CP1 inactive and GFP autofluor 0.
`CC(C)Cn1c(N)c(C(=O)COC(=O)c2cc(-c3ccccc3)nc3ccccc23)c(=O)n(C)c1=O` gave EBI2 block 19, MC4R barr agon 0, Myeloid diff 2 inactive, Exocytosis inh -3 and MC4R antag cAMP 24.
For CSc1ncc(Cl)c(C(=O)Nc2ccc(C)c(C)c2)n1 the results were EBI2 block 14, MC4R barr agon -2, Myeloid diff 2 inactive, Exocytosis inh -4 and MC4R antag cAMP -5.
Screening COc1ccc(N(C)S(=O)(=O)c2cccc(C(=O)Nc3cc(OC)ccc3OC)c2)cc1 returned EBI2 block 6, MC4R barr agon -3, Myeloid diff 2 inactive, Exocytosis inh 14 and MC4R antag cAMP 8.
For C[C@H](O)[C@@H]1CN2CCc3c([nH]c4ccccc34)[C@@H]2C[C@@H]1N(C)C(=O)Nc1cccc2ccccc12 the results were EBI2 block -8, Myeloid diff 2 inactive, Exocytosis inh 74*, Myeloid diff CP1 inactive and GFP autofluor 0.
For COc1cccc(CN2CCC(C)(Oc3cccc(Cl)c3)C2)c1OC (stereo not given) the results were EBI2 block 13, MC4R barr agon -3, Myeloid diff 2 inactive, Exocytosis inh 7 and MC4R antag cAMP 2.
For O=c1[nH]c(Cc2ccccc2)nc2c1oc1ccccc12 the results were EBI2 block -16, MC4R barr agon 0, Myeloid diff 2 inactive, Exocytosis inh 0 and MC4R antag cAMP 17.
NC(=O)C1CCN(C(=O)c2ccco2)CC1 was read as EBI2 block -6, MC4R barr agon -2, Myeloid diff 2 inactive, Exocytosis inh -1, MC4R antag cAMP 7, Myeloid diff CP1 inactive and GFP autofluor 0.
Screening CCOC(=O)Cn1c(=NC(=O)c2cccs2)sc2cc(C(=O)OC)ccc21 returned EBI2 block -12, MC4R barr agon 1, Myeloid diff 2 inactive, Exocytosis inh 2 and MC4R antag cAMP 4.
For O=C(c1ccc(Cl)c(Cl)c1)N1CCC(O)(CN2CCOCC2)CC1 the results were EBI2 block 27, MC4R barr agon -3, Myeloid diff 2 inactive, Exocytosis inh 0 and MC4R antag cAMP -3.
For COc1ccc(OC)c(S(=O)(=O)Nc2ccc3c(c2)N(C(C)=O)CCC3)c1 the results were EBI2 block -3, MC4R barr agon -1, Myeloid diff 2 inactive, Exocytosis inh 9 and MC4R antag cAMP 5.

Screens: PubChem BioAssay, several laboratories
